{
  "source": "paper PMC3348450",
  "about": "(Investigational New Drugs, 2011)",
  "key": {"[1]": {"conditions": "cited from earlier work"}, "[2]": {"conditions": "cited from earlier work", "remark": "listed apart in the source"}, "[3]": {"assay": "Treatment-related adverse events", "assay_type": "in vivo, human", "summary_of_the_method": "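Adverse events were graded by CTCAE version 3.0 throughout both studies in 18 Japanese patients on the oral test compound, taken in the fed state. Study 1 gave 5 mg BID continuously, six patients first receiving a single 5-mg dose. Study 2 gave single 5-, 7- and 10-mg doses, then 5 mg BID. Titration was to 7 then 10 mg BID; reduction was to 3 or 2 mg BID.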"}, "[4]": {"assay": "Treatment-related laboratory abnormalities, phase I Study 1 and Study 2", "assay_type": "in vivo, human", "conditions": "treatment-related laboratory abnormality; pooled; N = 18", "summary_of_the_method": "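Laboratory abnormalities were pooled across 18 Japanese patients with solid tumours from two studies. Patients took the oral test compound in the fed state: 5 mg BID continuous dosing, preceded by single doses in some patients (5 mg; or 5, 7 and 10 mg in Study 2). Dose could be raised to 7 then 10 mg BID, or cut to 3 or 2 mg BID for toxicity.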"}, "[5]": {"assay": "Plasma pharmacokinetics of axitinib", "assay_type": "in vivo, human"}, "thyroid gland": {"system": "thyroid gland", "assay": "Thyroid function tests", "assay_type": "in vivo, human", "conditions": "two studies, 18 patients", "summary_of_the_method": "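Study 1 measured TSH weekly in cycle 1, then every 2 weeks. Study 2 determined anti-TPO and antithyroglobulin antibody titres at screening, and measured TSH, free T3, free T4 and thyroglobulin weekly in cycle 1, then every 2 weeks. Study 2 also measured total cholesterol and CPK, monitored thyroid tests at every visit, and gave thyroid hormone replacement according to TSH to keep patients euthyroid.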"}, "[6]": {"system": "advanced malignant solid tumors", "assay": "Preliminary antitumor activity", "assay_type": "in vivo, human", "conditions": "11 of 17 evaluable patients who had a target lesion"}, "[7]": {"conditions": "cited from earlier work", "remark": "listed apart in the source"}, "[8]": {"conditions": "Study 2 (N = 6), four patients received thyroid hormone replacement therapy"}, "[9]": {"conditions": "treatment-related, pooled, N = 18"}},
  "data": [
    {"smiles": "CNC(=O)c1cc(Oc2ccc(NC(=O)Nc3ccc(Cl)c(C(F)(F)F)c3)cc2)ccn1", "note": "[sorafenib]", "values": [
      {"measurement": "Hypothyroidism and thyroid dysfunction, patients", "setting": "[1]", "value": "~ 20%"},
      {"measurement": "Hemoglobin change in treated patients", "setting": "[2]", "value": "Elevation of hemoglobin"}
    ]},
    {"smiles": "CCN(CC)CCNC(=O)c1c(C)[nH]c(/C=C2\\C(=O)Nc3ccc(F)cc32)c1C", "note": "[sunitinib]", "values": [
      {"measurement": "Hypothyroidism and thyroid dysfunction, patients", "setting": "[1]", "value": "36–85%"},
      {"measurement": "Hemoglobin change in treated patients", "setting": "[2]", "value": "Elevation of hemoglobin"}
    ]},
    {"smiles": "CNC(=O)c1ccccc1Sc1ccc2c(/C=C/c3ccccn3)n[nH]c2c1", "note": "[axitinib, Axitinib]", "values": [
      {"measurement": "Grade 3/4 fatigue, patients", "setting": "[3]; 18 patients", "value": 28, "unit": "%"},
      {"measurement": "Grade 3/4 hypertension, patients", "setting": "[3]; 18 patients", "value": 33, "unit": "%"},
      {"measurement": "Grade 3/4 fatigue, patients", "setting": "[3]; Study 1", "value": 42, "unit": "%"},
      {"measurement": "Treatment-related fatigue, all grades", "setting": "[3]; Study 1 (N = 12)", "value": "10 (83) n (%)"},
      {"measurement": "Treatment-related fatigue, grade 3/4", "setting": "[3]; Study 1 (N = 12)", "value": "5 (42) n (%)"},
      {"measurement": "Treatment-related fatigue, all grades", "setting": "[3]; [8]", "value": "5 (83) n (%)"},
      {"measurement": "Treatment-related fatigue, grade 3/4", "setting": "[3]; [8]", "value": "0 n (%)"},
      {"measurement": "Anorexia, patients", "setting": "[3]; treatment-related, 18 patients", "value": 72, "unit": "%"},
      {"measurement": "Diarrhea, patients", "setting": "[3]; treatment-related, 18 patients", "value": 67, "unit": "%"},
      {"measurement": "Hand–foot syndrome, patients", "setting": "[3]; treatment-related, 18 patients", "value": 67, "unit": "%"},
      {"measurement": "Hypertension, patients", "setting": "[3]; treatment-related, 18 patients", "value": 61, "unit": "%"},
      {"measurement": "Fatigue, all grades", "setting": "[3]; treatment-related, pooled Study 1 and Study 2, N = 18", "value": "15 (83) n (%)"},
      {"measurement": "Anorexia, all grades", "setting": "[3]; [9]", "value": "13 (72) n (%)"},
      {"measurement": "Constipation, all grades", "setting": "[3]; [9]", "value": "7 (39) n (%)"},
      {"measurement": "Diarrhea, all grades", "setting": "[3]; [9]", "value": "12 (67) n (%)"},
      {"measurement": "Epistaxis, all grades", "setting": "[3]; [9]", "value": "5 (28) n (%)"},
      {"measurement": "Hand–foot syndrome, all grades", "setting": "[3]; [9]", "value": "12 (67) n (%)"},
      {"measurement": "Hand–foot syndrome, grade 3/4", "setting": "[3]; [9]", "value": "1 (6) n (%)"},
      {"measurement": "Headache, all grades", "setting": "[3]; [9]", "value": "4 (22) n (%)"},
      {"measurement": "Hoarseness, all grades", "setting": "[3]; [9]", "value": "9 (50) n (%)"},
      {"measurement": "Hypertension, all grades", "setting": "[3]; [9]", "value": "11 (61) n (%)"},
      {"measurement": "Nausea, all grades", "setting": "[3]; [9]", "value": "4 (22) n (%)"},
      {"measurement": "Rash, all grades", "setting": "[3]; [9]", "value": "6 (33) n (%)"},
      {"measurement": "Stomatitis, all grades", "setting": "[3]; [9]", "value": "10 (56) n (%)"},
      {"measurement": "Fatigue (all grades), patients", "setting": "[3]; treatment-related, two studies, 18 patients", "value": 83, "unit": "%"},
      {"measurement": "Anemia", "setting": "[3]; two phase I studies", "value": "not reported as an adverse event"},
      {"measurement": "ALP increased, all grades", "setting": "[4]", "value": "4 (22) n (%)"},
      {"measurement": "AST increased, all grades", "setting": "[4]", "value": "4 (22) n (%)"},
      {"measurement": "Blood glucose increased, all grades", "setting": "[4]", "value": "5 (28) n (%)"},
      {"measurement": "Blood glucose increased, grade 3/4", "setting": "[4]", "value": "0 n (%)"},
      {"measurement": "Hematuria, all grades", "setting": "[4]", "value": "7 (39) n (%)"},
      {"measurement": "Lipase increased, all grades", "setting": "[4]", "value": "6 (33) n (%)"},
      {"measurement": "Lipase increased, grade 3/4", "setting": "[4]", "value": "0 n (%)"},
      {"measurement": "Lymphocyte count decreased, all grades", "setting": "[4]", "value": "1 (6) n (%)"},
      {"measurement": "Lymphocyte count decreased, grade 3/4", "setting": "[4]", "value": "0 n (%)"},
      {"measurement": "Neutrophil count decreased, all grades", "setting": "[4]", "value": "3 (17) n (%)"},
      {"measurement": "Neutrophil count decreased, grade 3/4", "setting": "[4]", "value": "1 (6) n (%)"},
      {"measurement": "Platelet count decreased, all grades", "setting": "[4]", "value": "6 (33) n (%)"},
      {"measurement": "Platelet count decreased, grade 3/4", "setting": "[4]", "value": "0 n (%)"},
      {"measurement": "Proteinuria, all grades", "setting": "[4]", "value": "9 (50) n (%)"},
      {"measurement": "TSH decreased, all grades", "setting": "[4]", "value": "4 (22) n (%)"},
      {"measurement": "TSH increased, all grades", "setting": "[4]", "value": "13 (72) n (%)"},
      {"measurement": "AUC", "setting": "[5]; human, plasma, oral, 5 mg", "value": 138, "unit": "ng·h/mL"},
      {"measurement": "Tmax", "setting": "[5]; human, plasma, oral, 5 mg", "value": 4.04, "unit": "h"},
      {"measurement": "half-life", "setting": "[5]; human, plasma, oral, 10 mg", "value": "4.8 to 5.9", "unit": "h"},
      {"measurement": "Time after administration at which plasma concentration reached maximum (Cmax)", "setting": "[5]; single dose 5, 7, 10 mg, Study 2", "value": "~ 4 h"},
      {"measurement": "Dose linearity of plasma pharmacokinetics", "setting": "[5]; single dosing of 5 mg, 7 mg and 10 mg", "value": "generally linear"},
      {"measurement": "Patients with elevation of TSH above the upper limit of normal range", "setting": "thyroid gland", "value": 89, "unit": "%"},
      {"measurement": "Evaluable patients with a reduction in tumor size", "setting": "[6]", "value": 65, "unit": "%"},
      {"measurement": "Plasma exposure, fed state versus shorter fasting durations", "setting": "[7]; 2 h before and 2 h after dosing, and 1 h before and 1 h after dosing", "value": "no difference in exposure"},
      {"measurement": "Plasma exposure, fed state versus overnight fasting state", "setting": "[7]; Western healthy volunteers", "value": "lower plasma exposure"},
      {"measurement": "Hemoglobin change in treated patients", "setting": "[2]", "value": "Elevation of hemoglobin"}
    ]}
  ]
}
